The species entered for the assay is Cavia porcellus. Briefly: Relative narcotic agonistic activity was performed by inhibition of electrically evoked contractions compared with [Met5]-enkephalin (100%) in guinea pig ileum. Further details: scale not given: the % may be the effect or the level left. In kind it is functional. In short, it runs like this: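 Isolated guinea pig ileum; inhibition of electrically evoked contractions as agonist read-out. Single pulses of 4-ms duration at 3 to 6 V; isometric contractions recorded. Potency expressed relative to [Met5]enkephalin taken as 100%.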

Peptide text beside a SMILES is read from it.

Turning to `COc1ccc(C[C@H](N)C(=O)NCC(=O)NCC(=O)N[C@@H](Cc2c[nH]c3ccccc23)C(=O)N[C@@H](CCSC)C(=O)O)cc1`, the Activity was found to be 0.5%.

Turning to `CSCC[C@H](NC(=O)[C@H](Cc1c[nH]c2ccccc12)N(C)C(=O)CNC(=O)CNC(=O)[C@@H](N)Cc1ccc(O)cc1)C(=O)O`, the Activity amounted to 39%.

For `N[C@@H](Cc1ccc(O)cc1)C(=O)NCC(=O)NCC(=O)N[C@@H](Cc1c[nH]c2ccccc12)C(=O)N1CCC[C@H]1C(=O)O`, the Activity is given as 1%.

With `CSCC[C@H](NC(=O)[C@H](Cc1ccccc1)NC(=O)CNC(=O)CNC(=O)[C@@H](N)Cc1ccc(O)cc1)C(=O)O`, the Activity was 100%.

Turning to `CC(C)C[C@@H](C(=O)O)N(C)C(=O)[C@H](Cc1c[nH]c2ccccc12)NC(=O)CNC(=O)CNC(=O)[C@@H](N)Cc1ccc(O)cc1`, the Activity turned out to be 4%.

`CC(C)C[C@H](NC(=O)[C@H](Cc1c[nH]c2ccccc12)NC(=O)CNC(=O)CNC(=O)[C@@H](N)Cc1ccc(O)cc1)C(=O)O`: the Activity is 10%.

`COc1ccc(C[C@H](N)C(=O)NCC(=O)NCC(=O)N[C@@H](Cc2ccccc2)C(=O)N[C@@H](CCSC)C(=O)O)cc1` had an Activity of 2%.

With `CC(C)C[C@@H](C(=O)O)N(C)C(=O)[C@H](Cc1ccccc1)NC(=O)CNC(=O)CNC(=O)[C@@H](N)Cc1ccc(O)cc1`, the Activity was 70%.

On to `N[C@@H](Cc1ccc(O)cc1)C(=O)NCC(=O)NCC(=O)N[C@@H](Cc1ccccc1)C(=O)N1CCC[C@H]1C(=O)O`, for which the Activity was found to be 1%.

Compound `CSCC[C@H](NC(=O)[C@H](Cc1c[nH]c2ccccc12)NC(=O)CNC(=O)CNC(=O)[C@@H](N)Cc1ccc(O)cc1)C(=O)O` (H-YGGWM-OH) had an Activity of 27%.

Turning to `CC(C)C[C@H](NC(=O)[C@H](Cc1ccccc1)NC(=O)CNC(=O)CNC(=O)[C@@H](N)Cc1ccc(O)cc1)C(=O)O` [ENKEPHALIN], the Activity was found to be 24%.

The values are drawn from ChEMBL document CHEMBL1121406, “Synthesis, in vitro opiate activity, and intramolecular tyrosine--tryptophan distances of [4-tryptophan]enkephalin analogues. A reassessment of conformational models of enkephalin in solution” (1980).
